According to PMC7704123 (Journal of natural products, 2020):

How the values were obtained:
Type in all cases: cell-based, human
[1] = test system: mTORC1 signaling in MDA-MB-453 cells; assay: Immunoblotting of mTORC1 signaling pathway; settings: immunoblot
Procedure, shortened: (§1)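 Cells (IMEM, 5% FBS) exposed to 100 nM test compound, 100 nM oligomycin, 10 nM rapamycin or DMSO vehicle for 2, 6 or 18 h. Scraped whole-cell lysates with PMSF, Na3VO4 and protease inhibitors; 10 μg protein per lane on 10% Bis-Tris SDS-PAGE, PVDF transfer. Blots probed for phospho/total AKT S473, mTOR S2448, S6K T389, RPS6 S235/236, 4E-BP1 T37/46 and GAPDH; IRDye infrared detection; two independent experiments.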

[2] = test system: mTORC1 signaling in MDA-MB-231 cells; assay: Immunoblotting of mTORC1 signaling pathway; settings: immunoblot
Procedure, shortened: as §1

[3] = test system: MDA-MB-453 and SUM185PE cells; assay: SRB assay, LAR subtype TNBC cell lines taken together; settings: MDA-MB-453 and SUM185PE versus MDA-MB-231, HCC1806 and HCC70, Figure 7C
Procedure, shortened: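 Cells seeded at predetermined densities, left to adhere, then given test compound or DMSO vehicle for 48 h. Fixed, stained with sulforhodamine B, absorbance read at 560 nm. MDA-MB-453, MDA-MB-231 and SUM185PE were grown in IMEM with 5% FBS; HCC1806 and HCC70 in RPMI-1640 with 5% FBS. Proliferation taken relative to vehicle; GI50 by non-linear regression; three independent experiments, each in triplicate.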

[4] = 100 nM oligomycin, 2, 6 or 18 h

| SMILES | mTOR signaling ([1]; 10 nM rapamycin, 2, 6 or 18 h) | mTOR signaling ([2]; 10 nM rapamycin, 2, 6 or 18 h) | growth of LAR cells as compared to other TNBC cell lines [3] | mTOR activity (RPS6 and S6K phosphorylation) [1, 4] | mTOR activity (RPS6 and S6K phosphorylation) [2, 4] |
| --- | --- | --- | --- | --- | --- |
| CO[C@H]1C[C@@H]2CC[C@@H](C)[C@@](O)(O2)C(=O)C(=O)N2CCCC[C@H]2C(=O)O[C@H]([C@H](C)C[C@@H]2CC[C@@H](O)[C@H](OC)C2)CC(=O)[C@H](C)/C=C(\C)[C@@H](O)[C@@H](OC)C(=O)[C@H](C)C[C@H](C)/C=C/C=C/C=C/1C [Rapamycin] | inhibited mTOR signaling in both cell lines | inhibited mTOR signaling in both cell lines |  |  |  |
| CC[C@H]1/C=C/C=C/C[C@@H](C)[C@H](O)[C@@](C)(O)C(=O)[C@@H](C)[C@H](O)[C@@H](C)C(=O)[C@@H](C)[C@H](O)[C@@H](C)/C=C/C(=O)O[C@@H]2[C@H](C)[C@H](CC1)O[C@]1(CC[C@H](C)[C@H](C[C@@H](C)O)O1)[C@H]2C [oligomycin] |  |  | selectively inhibited the growth | selectively inhibited mTOR activity | but not in the resistant MDA-MB-231 cells |
